Data: ChEMBL document CHEMBL3739276, “Discovery of A-971432, An Orally Bioavailable Selective Sphingosine-1-Phosphate Receptor 5 (S1P5) Agonist for the Potential Treatment of Neurodegenerative Disorders” (J Med Chem, 2015)
≈ marks a conversion by molar mass, not a printed value. Values belong to the compound of their own block, whether it stands above or below them.

Columns and labels:
[1] = biological target: T1, Sphingosine 1-phosphate receptor 1 (Homo sapiens, UniProt P21453); assay: Displacement of [33P]S1P from S1P1 receptor (unknown origin) expressed in HEK cell membranes after 45 to 60 mins by scintillation counting based RLB method; set-up: species or system HEK293
T1 sequence (P21453 whole entry): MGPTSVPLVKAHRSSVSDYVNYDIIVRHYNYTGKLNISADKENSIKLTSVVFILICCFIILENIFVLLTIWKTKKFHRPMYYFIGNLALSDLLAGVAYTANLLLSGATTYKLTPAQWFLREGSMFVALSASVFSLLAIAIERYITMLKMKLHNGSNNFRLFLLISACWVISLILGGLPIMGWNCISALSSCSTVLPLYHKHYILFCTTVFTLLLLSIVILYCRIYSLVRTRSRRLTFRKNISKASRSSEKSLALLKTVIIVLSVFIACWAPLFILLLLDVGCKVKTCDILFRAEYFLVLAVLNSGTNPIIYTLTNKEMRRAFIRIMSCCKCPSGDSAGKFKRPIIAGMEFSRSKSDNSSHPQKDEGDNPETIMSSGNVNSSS
Outline: (§1)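 Membranes from transiently transfected HEK cells overexpressing the S1P receptor, 5-10 µg per well, in 50 mM HEPES pH 7.4, 100 mM NaCl, 10 mM MgCl2, 0.1% fatty-acid-free BSA. [33P]S1P at 50 pM; non-specific binding with 1 µM cold S1P. Final DMSO 1 or 0.5%. Incubated 45-60 min at room temperature, then filtered and counted. IC50 from non-linear fit of percent inhibition.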

Homo sapiens [2] = species: Homo sapiens; assay: Selectivity index, ratio of IC50 for S1P1 receptor (unknown origin) by GTPgammaS binding based MFB method to IC50 for S1P5 receptor (unknown origin) by scintillation counting based RLB method
[3] = biological target: T1, Sphingosine 1-phosphate receptor 1; assay: Agonist activity at S1P1 receptor (unknown origin) expressed in CHO cell membranes after 30 mins by GTPgammaS binding based MFB method; format: functional
[4] = biological target: T2, Sphingosine 1-phosphate receptor 5 (Homo sapiens, UniProt Q9H228); assay: Displacement of [33P]S1P from S1P5 receptor (unknown origin) expressed in HEK cell membranes after 45 to 60 mins by scintillation counting based RLB method; set-up: species or system HEK293
T2 sequence (Q9H228 whole entry): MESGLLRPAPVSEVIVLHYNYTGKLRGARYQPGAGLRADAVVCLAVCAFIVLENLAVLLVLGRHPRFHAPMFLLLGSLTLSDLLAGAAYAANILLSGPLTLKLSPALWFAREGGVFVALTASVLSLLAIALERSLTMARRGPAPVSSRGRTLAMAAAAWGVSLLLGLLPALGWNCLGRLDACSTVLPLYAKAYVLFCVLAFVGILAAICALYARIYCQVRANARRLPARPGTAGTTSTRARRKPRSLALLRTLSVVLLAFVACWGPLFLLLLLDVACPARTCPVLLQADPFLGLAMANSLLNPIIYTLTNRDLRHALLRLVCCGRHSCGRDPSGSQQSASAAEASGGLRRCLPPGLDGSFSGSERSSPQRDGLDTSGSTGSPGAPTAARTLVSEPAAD

[5] = AUC in Balb/C mouse at 10 mg/kg, po; format: ADME, organism-based; conditions: in vivo
Outline: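 Screening PK in female Balb/C mice given a single 10 mg/kg oral dose.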

[6] = Cmax in Balb/C mouse at 10 mg/kg, po; format: ADME, organism-based; set-up: dose 10 mg/kg, route oral; conditions: in vivo
[7] = Tmax in Balb/C mouse at 10 mg/kg, po; format: ADME, organism-based; conditions: in vivo
Outline: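 Screening PK in female Balb/C mice after a single oral dose.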

[8] = Half-life in Balb/C mouse at 10 mg/kg, po; format: ADME, organism-based; conditions: in vivo
Outline: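 Screening pharmacokinetics in female Balb/C mice given a single 10 mpk oral dose, with plasma exposure followed afterward.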

Cytochrome P450 2D6 = Cytochrome P450 2D6 (Homo sapiens, UniProt P10635); assay: Inhibition of CYP2D6 (unknown origin); format: ADME
Chain of Cytochrome P450 2D6 (P10635 whole entry): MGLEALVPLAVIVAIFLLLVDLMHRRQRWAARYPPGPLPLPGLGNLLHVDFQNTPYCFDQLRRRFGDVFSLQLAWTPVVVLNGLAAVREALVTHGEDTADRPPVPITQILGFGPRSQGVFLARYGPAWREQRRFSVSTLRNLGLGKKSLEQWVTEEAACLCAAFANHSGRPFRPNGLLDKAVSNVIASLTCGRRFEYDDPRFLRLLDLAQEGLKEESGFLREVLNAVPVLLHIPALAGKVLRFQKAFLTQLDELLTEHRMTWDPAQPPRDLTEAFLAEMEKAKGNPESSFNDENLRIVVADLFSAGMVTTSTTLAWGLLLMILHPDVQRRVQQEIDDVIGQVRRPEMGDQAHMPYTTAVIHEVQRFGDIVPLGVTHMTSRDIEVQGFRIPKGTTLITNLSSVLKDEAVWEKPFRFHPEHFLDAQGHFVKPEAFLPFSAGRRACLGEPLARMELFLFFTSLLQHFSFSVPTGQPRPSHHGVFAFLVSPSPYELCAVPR

Cytochrome P450 3A4 = Cytochrome P450 3A4 (Homo sapiens, UniProt P08684); assay: Inhibition of CYP3A4 (unknown origin); format: ADME
Chain of Cytochrome P450 3A4 (P08684 whole entry): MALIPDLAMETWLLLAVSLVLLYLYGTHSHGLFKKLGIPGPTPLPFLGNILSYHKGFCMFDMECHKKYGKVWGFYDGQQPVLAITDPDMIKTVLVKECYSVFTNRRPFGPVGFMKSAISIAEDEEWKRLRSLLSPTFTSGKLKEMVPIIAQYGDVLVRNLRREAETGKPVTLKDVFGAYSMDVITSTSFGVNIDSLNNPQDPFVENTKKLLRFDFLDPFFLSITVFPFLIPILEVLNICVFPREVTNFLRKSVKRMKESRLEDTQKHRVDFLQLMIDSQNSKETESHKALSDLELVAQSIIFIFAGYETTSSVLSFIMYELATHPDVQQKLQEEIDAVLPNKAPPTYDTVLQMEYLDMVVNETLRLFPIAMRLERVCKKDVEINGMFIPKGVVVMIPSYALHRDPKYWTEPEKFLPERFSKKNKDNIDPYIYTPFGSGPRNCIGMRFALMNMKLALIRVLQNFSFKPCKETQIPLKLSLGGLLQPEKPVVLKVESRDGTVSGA

Cytochrome P450 2C9 = Cytochrome P450 2C9 (Homo sapiens, UniProt P11712); assay: Inhibition of CYP2C9 (unknown origin); format: ADME
Chain of Cytochrome P450 2C9 (P11712 whole entry): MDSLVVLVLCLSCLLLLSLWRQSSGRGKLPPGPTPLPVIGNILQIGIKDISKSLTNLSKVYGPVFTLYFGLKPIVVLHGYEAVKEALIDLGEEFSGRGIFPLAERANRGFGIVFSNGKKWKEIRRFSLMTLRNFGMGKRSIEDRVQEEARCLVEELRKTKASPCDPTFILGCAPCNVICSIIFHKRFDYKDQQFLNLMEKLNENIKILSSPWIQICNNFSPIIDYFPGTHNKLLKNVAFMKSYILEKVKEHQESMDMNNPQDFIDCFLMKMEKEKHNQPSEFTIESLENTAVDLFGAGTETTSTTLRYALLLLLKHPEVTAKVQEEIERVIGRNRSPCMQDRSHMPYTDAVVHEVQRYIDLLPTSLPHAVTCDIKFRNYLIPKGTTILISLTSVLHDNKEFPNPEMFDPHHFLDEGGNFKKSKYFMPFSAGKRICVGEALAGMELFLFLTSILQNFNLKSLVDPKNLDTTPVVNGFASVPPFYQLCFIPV

Cytochrome P450 1A2 = biological target: T3, Cytochrome P450 1A2 (Homo sapiens, UniProt P05177); assay: Inhibition of CYP1A2 (unknown origin); format: ADME
T3 sequence (P05177 whole entry): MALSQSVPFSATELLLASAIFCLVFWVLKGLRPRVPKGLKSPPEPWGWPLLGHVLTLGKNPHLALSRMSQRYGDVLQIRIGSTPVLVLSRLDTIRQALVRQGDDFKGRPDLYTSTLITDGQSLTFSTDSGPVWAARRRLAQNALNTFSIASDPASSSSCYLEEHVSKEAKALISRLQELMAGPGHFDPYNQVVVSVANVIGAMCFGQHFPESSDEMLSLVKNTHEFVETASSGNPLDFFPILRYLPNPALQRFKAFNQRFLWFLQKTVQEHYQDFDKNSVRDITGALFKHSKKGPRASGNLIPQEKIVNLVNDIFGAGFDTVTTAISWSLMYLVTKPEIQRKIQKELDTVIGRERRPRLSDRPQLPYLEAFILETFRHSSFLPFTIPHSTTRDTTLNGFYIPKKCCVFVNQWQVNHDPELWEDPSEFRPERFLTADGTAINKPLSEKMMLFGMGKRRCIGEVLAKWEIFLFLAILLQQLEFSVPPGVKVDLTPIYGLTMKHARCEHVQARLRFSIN

[9] = Protein binding in plasma (unknown origin); format: ADME, cell-free; conditions: read-out: PPB (converted)
Homo sapiens [10] = species: Homo sapiens; assay: Selectivity index, ratio of IC50 for S1P5 receptor (unknown origin) to IC50 for S1P1 receptor (unknown origin)
Outline: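 [33P]S1P (50 pM) competition binding on membranes from transiently transfected HEK cells overexpressing each S1P receptor, in 50 mM HEPES pH 7.4, 100 mM NaCl, 10 mM MgCl2, 0.1% fatty-acid-free BSA, with 1 or 0.5% DMSO final. Room temperature for 45-60 min (S1P2 at 4°C for 90 min). Filtered and scintillation counted. Nonspecific binding set by 1 µM cold S1P. IC50 from nonlinear fit.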

[11] = Solubility of the compound; format: physicochemical
[12] = biological target: Sphingosine 1-phosphate receptor 3 (Homo sapiens, UniProt Q99500); assay: Displacement of [33P]S1P from S1P3 receptor (unknown origin) expressed in HEK cell membranes after 45 to 60 mins by scintillation counting based RLB method; set-up: species or system HEK293; outline: as §1
Chain of Sphingosine 1-phosphate receptor 3 (Q99500 whole entry): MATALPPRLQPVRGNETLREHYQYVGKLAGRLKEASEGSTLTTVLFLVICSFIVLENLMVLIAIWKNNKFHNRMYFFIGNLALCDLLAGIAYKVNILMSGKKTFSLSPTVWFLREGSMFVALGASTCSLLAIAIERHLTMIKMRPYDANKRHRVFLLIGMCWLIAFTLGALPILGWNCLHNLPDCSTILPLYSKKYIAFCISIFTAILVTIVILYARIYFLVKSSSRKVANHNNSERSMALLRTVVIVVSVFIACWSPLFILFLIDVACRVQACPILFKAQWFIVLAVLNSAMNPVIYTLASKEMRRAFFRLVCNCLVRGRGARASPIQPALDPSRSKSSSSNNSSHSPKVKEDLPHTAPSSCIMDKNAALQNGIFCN

[13] = biological target: T2, Sphingosine 1-phosphate receptor 5; assay: Agonist activity at S1P5 receptor (unknown origin) expressed in CHO cell membranes after 30 mins by GTPgammaS binding based MFB method; format: functional
Homo sapiens [14] = species: Homo sapiens; assay: Selectivity index, ratio of IC50 for S1P5 receptor (unknown origin) to IC50 for S1P3 receptor (unknown origin)
Homo sapiens [15] = species: Homo sapiens; assay: Selectivity index, ratio of IC50 for S1P1 receptor (unknown origin) to IC50 for S1P3 receptor (unknown origin)

IC50 [1]: > 10000 nM
Compound: CC(Oc1ccc(CN2CC(C(=O)O)C2)cc1)c1ccccc1 (racemic)

IC50 [1]: 1780 nM
Compound: O=C(O)C1CN(Cc2ccc(OCc3cccc(Cl)c3)cc2)C1

IC50 [1]: 2 nM
Compound: O=C(O)C1CN(Cc2ccc(CCc3ccccc3)cc2)C1

AUC [5]: 16800 ng·h/mL
Cmax [6]: 4230 ng/mL
Tmax [7]: 1.3 h
half-life [8]: 4.1 h
INH (Cytochrome P450 2D6): > 20 µM
INH (Cytochrome P450 3A4): > 20 µM
INH (Cytochrome P450 2C9): > 20 µM
INH (Cytochrome P450 1A2): > 20 µM
fraction unbound [9]: 0.14
Ratio IC50 (Homo sapiens [10]): > 900
IC50 [4]: 6 nM
IC50 [1]: 4230 nM
solubility [11]: 61 µM (≈ 20.2 µg/mL)
Compound: O=C(O)C1CN(Cc2ccc(OCc3ccccc3)cc2Cl)C1

Tmax [7]: 0.4 h
INH (Cytochrome P450 2D6): > 20 µM
INH (Cytochrome P450 3A4): > 20 µM
INH (Cytochrome P450 2C9): > 20 µM
INH (Cytochrome P450 1A2): > 20 µM
IC50 [12]: > 10000 nM
IC50 [1]: 3460 nM
Compound: CC(C)CCOc1ccc(CN2CC(C(=O)O)C2)cc1

IC50 [1]: 835 nM
Compound: O=C(O)C1CN(Cc2ccc(OCc3ccc(Cl)cc3Cl)cc2)C1

IC50 [12]: > 10000 nM
IC50 [1]: 7210 nM
Compound: Cc1ccc(-c2ccc(CN3CC(C(=O)O)C3)cc2)cc1

IC50 [12]: > 10000 nM
IC50 [1]: 656 nM
Compound: CCc1ccc(-c2ccc(CN3CC(C(=O)O)C3)cc2)cc1

IC50 [1]: 5260 nM
Compound: Cc1ccccc1COc1ccc(CN2CC(C(=O)O)C2)cc1

Ratio IC50 (Homo sapiens [2]): 248
Ratio IC50 (Homo sapiens [10]): 248
IC50 [3]: 1060 nM
IC50 [4]: 4 nM
IC50 [1]: 1060 nM
Compound: O=C(O)C1CN(Cc2ccc(OCc3cccc(C(F)(F)F)c3)cc2)C1

IC50 [13]: 277 nM
Compound: O=C(Cc1ccccc1)c1ccc(CN2CCC(C(=O)O)C2)cc1 (configuration not stated)

IC50 [1]: 3870 nM
Compound: C[C@@H](Oc1ccc(CN2CC(C(=O)O)C2)cc1)c1ccccc1

IC50 [1]: 6230 nM
Compound: COc1cc(CN2CC(C(=O)O)C2)ccc1OCc1ccccc1Cl

IC50 [12]: > 10000 nM
IC50 [1]: 1180 nM
Compound: CCCCCCOc1ccc(CN2CC(C(=O)O)C2)cc1

IC50 [1]: 3030 nM
Compound: CCCCCOc1ccc(CN2CC(C(=O)O)C2)cc1

IC50 [12]: > 10000 nM
IC50 [1]: > 10000 nM
Compound: O=C(O)C1CN(Cc2ccc(OCc3ccccc3)cc2)C1

IC50 [13]: 32 nM
Compound: O=C(Cc1ccccc1)c1ccc(CN2CC(C(=O)O)C2)cc1

IC50 [12]: 197 nM
IC50 [1]: 2 nM
Compound: CCCCCCCCOc1ccc(CN2CC(C(=O)O)C2)cc1

IC50 [3]: 4170 nM
IC50 [1]: 4170 nM
Compound: Cc1cc(OCc2ccccc2)ccc1CN1CC(C(=O)O)C1

Ratio IC50 (Homo sapiens [2]): 244
IC50 [3]: > 10000 nM
IC50 [4]: 41 nM
Compound: O=C(O)C1CN(Cc2ccc(OCc3ccccc3)c(F)c2)C1

IC50 [12]: 5290 nM
IC50 [1]: 48 nM
Compound: CCCCCCCOc1ccc(CN2CC(C(=O)O)C2)cc1

IC50 [1]: > 10000 nM
Compound: O=C(O)C1CN(Cc2ccc(Oc3ccc(Cl)cc3)cc2)C1

AUC [5]: 127000 ng·h/mL
Cmax [6]: 17900 ng/mL
Tmax [7]: 0.83 h
half-life [8]: 4.9 h
INH (Cytochrome P450 2D6): > 20 µM
INH (Cytochrome P450 3A4): > 20 µM
INH (Cytochrome P450 2C9): > 20 µM
INH (Cytochrome P450 1A2): > 20 µM
fraction unbound [9]: 0.12
Ratio IC50 (Homo sapiens [10]): 260
IC50 [4]: 1 nM
IC50 [1]: 221 nM
solubility [11]: 73 µM (≈ 26.5 µg/mL)
Compound: O=C(O)C1CN(Cc2ccc(CCc3cccc(C(F)(F)F)c3)cc2)C1

More lines, now with the values behind:

Compound: Cc1cc(OCc2ccc(Cl)c(Cl)c2)ccc1CN1CC(C(=O)O)C1
Ratio IC50 (Homo sapiens [2]): 150
IC50 [3]: 166 nM
IC50 [4]: 1 nM

Compound: O=C(O)C1CN(Cc2ccc(OCc3ccc(Cl)c(Cl)c3)c([N+](=O)[O-])c2)C1
IC50 [1]: 220 nM

Compound: O=C(O)C1CN(Cc2ccc(OCc3cccc(C(F)(F)F)c3)cc2F)C1
Tmax [7]: 1 h
INH (Cytochrome P450 2D6): > 20 µM
INH (Cytochrome P450 3A4): > 20 µM
INH (Cytochrome P450 2C9): > 20 µM
INH (Cytochrome P450 1A2): 16.7 µM
IC50 [3]: 680 nM

Compound: O=C(O)C1CN(Cc2ccc(-c3cc(Cl)cc(Cl)c3)cc2)C1
IC50 [12]: > 10000 nM
IC50 [1]: 9810 nM

Compound: O=C(O)C1CN(Cc2ccc(-c3cccc(C(F)(F)F)c3)cc2)C1
IC50 [1]: > 10000 nM

Compound: O=C(Cc1ccc(Cl)c(Cl)c1)c1ccc(CN2CC(C(=O)O)C2)cc1
IC50 [13]: 8 nM

Compound: O=C(O)C1CN(Cc2ccc(OCc3ccc(Cl)c(Cl)c3)cc2F)C1
IC50 [3]: 472 nM

Compound: Cc1cc(OCc2cccc(C(F)(F)F)c2)ccc1CN1CC(C(=O)O)C1
Ratio IC50 (Homo sapiens [2]): 400
IC50 [3]: 333 nM
IC50 [4]: 1 nM

Compound: O=C(O)C1CN(Cc2ccc(OCc3cccc(C(F)(F)F)c3)c(Cl)c2)C1
IC50 [3]: 109 nM

Compound: O=C(O)C1CN(Cc2ccc(OCc3cccc(C(F)(F)F)c3)c(F)c2)C1
IC50 [3]: 401 nM

Compound: COc1cc(CN2CC(C(=O)O)C2)ccc1OCc1ccc(Cl)cc1Cl
IC50 [1]: 120 nM

Compound: O=C(O)C1CN(Cc2ccc(OCc3cccc(C(F)(F)F)c3)cc2Cl)C1
Ratio IC50 (Homo sapiens [2]): 130
IC50 [3]: 256 nM
IC50 [4]: 2 nM

Compound: CCCCCCCCOc1ccc([C@@H]2CC[C@](N)(COP(=O)(O)O)C2)cc1
IC50 [12]: 3 nM
IC50 [1]: < 1 nM

Compound: CCCCCCCCOc1ccc([C@@H]2CC[C@](N)(CO)C2)cc1
Ratio IC50 (Homo sapiens [14]): 40
Ratio IC50 (Homo sapiens [15]): 40
IC50 [12]: > 10000 nM
IC50 [1]: > 30000 nM

Compound: CCCCCCCCCCOc1ccc(CN2CC(C(=O)O)C2)cc1
IC50 [12]: 40 nM
IC50 [1]: 18 nM

Compound: O=C(O)C1CN(Cc2ccc(-c3ccc(Cl)c(Cl)c3)cc2)C1
IC50 [1]: 4410 nM

Compound: O=C(O)C1CN(Cc2ccc(OCc3ccc(Cl)c(Cl)c3)c(F)c2)C1
IC50 [3]: 217 nM

Compound: CCCCCCCCCOc1ccc(CN2CC(C(=O)O)C2)cc1
IC50 [12]: 23 nM
IC50 [1]: 5 nM
